The species entered for the first assay is Canis familiaris. The assay is described as follows: repolarization to reach -60mV, in canine Purkinje Fibers at a concentration of 3.0 uM at 1000 ms (simulating normal heart rate). Format: functional, Canis lupus familiaris, Purkinje fiber.
Conditions: not given
A digest of the protocol:
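Purkinje fiber bundles were stimulated with square-wave current pulses of 2.0 ms at twice threshold and equilibrated for at least 1 h, or until action potential parameters were steady. Each concentration was superfused for 45-60 min to reach steady state. Action potentials were recorded at four to six sites per fiber, under control and after drug.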
In turn, `CN(Cc1ccc2ccccc2n1)CC(O)COc1ccc(-n2ccnc2)cc1` (centres undefined) returned an APD of 39%.

The compound `CN(Cc1ccc2cc(Cl)ccc2n1)CC(O)COc1ccc(NS(C)(=O)=O)cc1` (centres undefined) displayed an APD of 65%.

In the case of `Cc1nc2ccccc2nc1CN(C)CC(O)COc1ccc(NS(C)(=O)=O)cc1` (centres undefined), the APD is 17%.

As to `COc1ccc2nc(CN(C)CC(O)COc3ccc(NS(C)(=O)=O)cc3)ccc2c1` (centres undefined), the APD was 54%.

Consider `CN(Cc1nc2ccccc2n1C)CC(O)COc1ccc(NS(C)(=O)=O)cc1` (centres undefined), for which the APD is 19%.

Turning to `CS(=O)(=O)Nc1ccc(OCC(O)CN2CCN(c3ncccn3)CC2)cc1` (centres undefined), the APD is 23%.

The species named for the next assay is Canis familiaris. The assay is described as follows: Repolarization to reach -60mV, in canine Purkinje Fibers at a concentration of 3.0 uM at 300 ms (simulating tachycardia). Format: functional, Canis lupus familiaris, Purkinje fiber.
Conditions: not given
A digest of the protocol:
(§1)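 Isolated canine Purkinje fiber bundles were driven by square-wave pulses 2.0 ms long at 2× threshold and equilibrated ≥1 h to steady state. Each concentration was superfused 45–60 min before recording, and action potentials were sampled at 4–6 sites per fiber in control and after drug, giving Vmax and APD to −60 mV.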
In turn, `CN(Cc1ccc2ccccc2n1)CC(O)COc1ccc(-n2ccnc2)cc1` (centres undefined) returned an APD of 10%.

`CN(Cc1ccc2cc(Cl)ccc2n1)CC(O)COc1ccc(NS(C)(=O)=O)cc1` (centres undefined) registered an APD of 29%.

In turn, `Cc1nc2ccccc2nc1CN(C)CC(O)COc1ccc(NS(C)(=O)=O)cc1` (centres undefined) registered an APD of 11%.

In the case of `COc1ccc2nc(CN(C)CC(O)COc3ccc(NS(C)(=O)=O)cc3)ccc2c1` (centres undefined), the APD is 16%.

Take `CN(Cc1nc2ccccc2n1C)CC(O)COc1ccc(NS(C)(=O)=O)cc1` (centres undefined): the APD was 12%.

Turning to `CS(=O)(=O)Nc1ccc(OCC(O)CN2CCN(c3ncccn3)CC2)cc1` (centres undefined), the APD is 15%.

For the next assay, the species on record is Canis familiaris. The assay is described as follows: Maximum rate of rise of the upstroke of transmembrane potential, in canine Purkinje Fibers at a concentration of 3.0 uM at 300 ms (simulating tachycardia). The format is functional. The arrangement: unit not given here. The settings on record: Canis lupus familiaris, Purkinje fiber. A digest of the protocol:
as §1
Take `CN(Cc1ccc2ccccc2n1)CC(O)COc1ccc(-n2ccnc2)cc1` (centres undefined): the Vmax is -11.

With `CN(Cc1ccc2cc(Cl)ccc2n1)CC(O)COc1ccc(NS(C)(=O)=O)cc1` (centres undefined), the Vmax is -2.

As for `Cc1nc2ccccc2nc1CN(C)CC(O)COc1ccc(NS(C)(=O)=O)cc1` (centres undefined), the Vmax was 3.

Take `COc1ccc2nc(CN(C)CC(O)COc3ccc(NS(C)(=O)=O)cc3)ccc2c1` (centres undefined): the Vmax was -6.

As to `CN(Cc1nc2ccccc2n1C)CC(O)COc1ccc(NS(C)(=O)=O)cc1` (centres undefined), the Vmax is 4.

Regarding `CS(=O)(=O)Nc1ccc(OCC(O)CN2CCN(c3ncccn3)CC2)cc1` (centres undefined), the Vmax was -12.

A further assay is filed under the species Canis familiaris. As to the kind of experiment: Maximum rate of rise of the upstroke of transmembrane potential, in canine Purkinje Fibers at a concentration of 3.0 uM at 1000 ms (simulating normal heart rate). As to conditions: Canis lupus familiaris, Purkinje fiber. The arrangement: unit not given here. Format: functional. A digest of the protocol:
as §1
Consider `CN(Cc1ccc2ccccc2n1)CC(O)COc1ccc(-n2ccnc2)cc1` (centres undefined), for which the Vmax is -15.

Regarding `CN(Cc1ccc2cc(Cl)ccc2n1)CC(O)COc1ccc(NS(C)(=O)=O)cc1` (centres undefined), the Vmax is 0.

Turning to `Cc1nc2ccccc2nc1CN(C)CC(O)COc1ccc(NS(C)(=O)=O)cc1` (centres undefined), the Vmax was 7.

Take `COc1ccc2nc(CN(C)CC(O)COc3ccc(NS(C)(=O)=O)cc3)ccc2c1` (centres undefined): the Vmax was 0.

For the compound `CN(Cc1nc2ccccc2n1C)CC(O)COc1ccc(NS(C)(=O)=O)cc1` (centres undefined), the Vmax is 7.

Take `CS(=O)(=O)Nc1ccc(OCC(O)CN2CCN(c3ncccn3)CC2)cc1` (centres undefined): the Vmax was -17.
